Data as given in ChEMBL document CHEMBL1122622, “Carbocyclic analogues of xylofuranosylpurine nucleosides. Synthesis and antitumor activity” (J Med Chem, 1984).

Tests used:
Mus musculus [1] = test: Compound was evaluated for the in vivo antitumor activity against P388 leukemia cells after injecting the compound intraperitoneally at a dose of 1 mg/kg in mice; assay type: functional; details: route intraperitoneal
In short: (§1)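 BDF1 male mice, eight per group, implanted ip with 10⁶ P388 leukemia cells. Drug given ip in 0.5 mL saline. Schedules varied between groups; the 100 mg/kg/day regimen was dosed qd 1-9.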

Mus musculus [2] = test: Compound was evaluated for the in vivo antitumor activity against P388 leukemia cells after injecting the compound intraperitoneally at a dose of 2 mg/kg in mice (treatment schedule 1-9 days); assay type: functional; details: route intraperitoneal; in short: as §1
Mus musculus [3] = test: (§2) Compound was evaluated for the in vivo antitumor activity against P388 leukemia cells after injecting the compound intraperitoneally at a dose of 5 mg/kg in mice; assay type: functional; details: route intraperitoneal; in short: as §1
Mus musculus [4] = test: Compound was evaluated for the in vivo antitumor activity against P388 leukemia cells after injecting the compound intraperitoneally at a dose of 50 mg/kg in mice; assay type: functional; details: route intraperitoneal; in short: as §1
Mus musculus [5] = test: as §2; assay type: functional; details: route intraperitoneal; in short: as §1; remark: listed apart in the source
Mus musculus [6] = test: Compound was evaluated for the in vivo antitumor activity against p388 leukemia cells after injecting the compound intraperitoneally at a dose of 2 mg/kg in mice; assay type: functional; details: route intraperitoneal; in short: as §1
Mus musculus [7] = test: Compound was evaluated for the in vivo antitumor activity against p388 leukemia cells after injecting the compound intraperitoneally at a dose of 5 mg/kg in mice; assay type: functional; details: route intraperitoneal; in short: as §1
Mus musculus [8] = species: Mus musculus; test: Effective dose by 50% was evaluated; assay type: functional
In short: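 P388 mouse lymphoid leukemia cells were grown in culture in the presence of the compound, and the concentration giving 50% effect on growth was taken as the ED₅₀.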

[9] = target: Adenosine deaminase (Bos taurus) (UniProt P56658); test: Compound was evaluated for competitive inhibition of adenosine deaminase and expressed as Ki
Sequence of Adenosine deaminase (Bos taurus) (P56658 whole entry, looked up): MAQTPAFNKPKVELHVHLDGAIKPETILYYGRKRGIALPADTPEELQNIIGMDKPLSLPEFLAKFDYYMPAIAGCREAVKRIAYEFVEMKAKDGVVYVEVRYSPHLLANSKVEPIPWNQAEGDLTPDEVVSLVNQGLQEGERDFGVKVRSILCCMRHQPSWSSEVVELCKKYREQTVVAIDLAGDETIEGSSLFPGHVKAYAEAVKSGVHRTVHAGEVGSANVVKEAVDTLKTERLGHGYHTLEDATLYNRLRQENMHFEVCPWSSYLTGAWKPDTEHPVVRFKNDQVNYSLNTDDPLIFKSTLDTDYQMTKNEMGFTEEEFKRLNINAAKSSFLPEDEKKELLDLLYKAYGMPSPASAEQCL

Structure (SMILES)	Survival time (Mus musculus [1]) [days]	T/C (Mus musculus [1]) [%]	Survival time (Mus musculus [2]) [days]	Survival time (Mus musculus [3]) [days]	Survival time (Mus musculus [4]) [days]	T/C (Mus musculus [4]) [%]	Survival time (Mus musculus [5]) [days]	T/C (Mus musculus [5]) [%]	T/C (Mus musculus [6]) [%]	T/C (Mus musculus [7]) [%]	ED50 (Mus musculus [8]) [µM]	Ki [9] [µM]
Nc1ncnc2c1nnn2C1CC(CO)C(O)C1O (configuration not stated)	13.9	128	16.1	18.4	19.5	226	17.9	175	149	173		
Nc1ncnc2c1ncn2[C@@H]1C[C@H](CO)[C@@H](O)[C@H]1O [ARISTEROMYCIN]											67	9.9
